Measurements as given in publication PMC3697071 (Natural product communications, 2010).
In brackets after ≈: the same amount, converted by molar mass.

Experiments:
[1] = test system: Pseudomonas aeruginosa ATCC 27853; experiment: Antimicrobial assay; format: cell-based; settings: for IC50: ATCC27853, read-out: P. aureginosa IC50; for P. aureginosa IC50: first value of IC50/MIC
In short: (§1)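 Modified CLSI broth susceptibility method. Ciprofloxacin drug control in each assay. […] MIC is the lowest test concentration allowing no detectable growth.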

[2] = test system: Escherichia coli ATCC 35218; experiment: Antimicrobial assay; format: cell-based; settings: for IC50: ATCC35218, read-out: E. coli IC50; for E. coli IC50: first value of IC50/MIC
In short: as §1

[3] = test system: methicillin-resistant S. aureus ATCC 43300 (MRS); experiment: Antimicrobial assay; format: cell-based, Staphylococcus aureus; settings: for IC50 / MIC: Staphylococcus aureus; for IC50: ATCC43300, read-out: MRS IC50; for MIC: ATCC43300, read-out: MRS MIC; for MRS IC50 / MRS MIC: methicillin-resistant S. aureus; for MRS IC50: first value of IC50/MIC; for MRS MIC: second value of IC50/MIC
In short: as §1

[4] = test system: Staphylococcus aureus ATCC 29213; experiment: Antimicrobial assay; format: cell-based; settings: for IC50 / MIC: Staphylococcus aureus; for IC50: ATCC29213, read-out: S. aureus IC50; for MIC: ATCC29213, read-out: S. aureus MIC; for S. aureus IC50: first value of IC50/MIC; for S. aureus MIC: second value of IC50/MIC
In short: as §1

[5] = test system: Mycobacterium intracellulare ATCC 23068; experiment: Antimicrobial assay; format: cell-based; settings: for IC50: ATCC23068, read-out: M. intracellulare IC50; for M. intracellulare IC50: first value of IC50/MIC; for M. intracellulare MIC: second value of IC50/MIC
In short: as §1

[6] = test system: Cryptococcus neoformans ATCC 90113; experiment: Antimicrobial assay; format: cell-based; settings: for C. neoformans IC50: first value of IC50/MIC; for C. neoformans MIC: second value of IC50/MIC; for IC50 / MIC: Cryptococcus neoformans; for IC50: ATCC90113, read-out: C. neoformans IC50; for MIC: ATCC90113, read-out: C. neoformans MIC
[7] = test system: P. falciparum W2 (chloroquine-resistant, Indochina); experiment: Antimalarial/parasite LDH assay, W2 clone; format: cell-based, Plasmodium falciparum; settings: for IC50: Plasmodium falciparum, W2, read-out: P. falciparum W2 IC50
[8] = test system: P. falciparum D6 (chloroquine-sensitive, Sierra Leone); experiment: Antimalarial/parasite LDH assay, D6 clone; format: cell-based, Plasmodium falciparum; settings: for IC50: Plasmodium falciparum, D6, read-out: P. falciparum D6 IC50
[9] = test system: Aspergillus fumigatus ATCC 90906; experiment: Antimicrobial assay; format: cell-based; settings: for A. fumigatus IC50: first value of IC50/MIC; for IC50: Aspergillus fumigatus, ATCC90906, read-out: A. fumigatus IC50
[10] = test system: Leishmania donovani promastigotes; experiment: Antileishmanial assay; format: cell-based; settings: 72 h; for L. donovani IC50 / L. donovani IC90: promastigotes; for IC50 / IC90: Leishmania donovani; for IC50: read-out: L. donovani IC50; for IC90: read-out: L. donovani IC90
[11] = test system: Candida krusei ATCC 6258; experiment: Antimicrobial assay; format: cell-based; settings: for C. krusei IC50: first value of IC50/MIC; for C. krusei MIC: second value of IC50/MIC
[12] = test system: Candida albicans ATCC 90028; experiment: Antimicrobial assay; format: cell-based; settings: for C. albicans IC50: first value of IC50/MIC; for IC50: Candida albicans, ATCC90028, read-out: C. albicans IC50
[13] = test system: Candida glabrata ATCC 90030; experiment: Antimicrobial assay; format: cell-based; settings: for C. glabrata IC50: first value of IC50/MIC
[14] = test system: Plasmodium falciparum; experiment: Antimalarial/parasite LDH assay, strains not distinguished in text; format: cell-based; settings: for IC50: Plasmodium falciparum, read-out: antiplasmodial IC50; for antimalarial activity against Plasmodium falciparum: result in words
In short: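 Colorimetric assay of parasite lactate dehydrogenase (pLDH) activity in P. falciparum cultures, run in 96-well format on two strains: Sierra Leone D6 (chloroquine-sensitive) and Indochina W2 (chloroquine-resistant). DMSO served as vehicle control, with artemisinin and chloroquine as drug controls.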

O=C(O)c1cn(C2CC2)c2cc(N3CCNCC3)c(F)cc2c1=O [Ciprofloxacin, reference compound]
IC50 ([1]; Pseudomonas aeruginosa): 0.06 µg/mL (≈ 0.181 µM) | MIC ([1]; Pseudomonas aeruginosa, ATCC27853, read-out: P. aureginosa MIC): 0.25 µg/mL (≈ 0.754 µM) | IC50 ([2]; Escherichia coli): 0.004 µg/mL (≈ 0.0121 µM) | MIC ([2]; Escherichia coli, ATCC35218, read-out: E. coli MIC): 0.008 µg/mL (≈ 0.0241 µM) | IC50 [3]: 0.08 µg/mL (≈ 0.241 µM) | MIC [3]: 0.25 µg/mL (≈ 0.754 µM) | IC50 [4]: 0.1 µg/mL (≈ 0.302 µM) | MIC [4]: 0.25 µg/mL (≈ 0.754 µM) | IC50 ([5]; Mycobacterium intracellulare): 0.3 µg/mL (≈ 0.905 µM) | MIC ([5]; Mycobacterium intracellulare, ATCC23068, read-out: M. intracellulare MIC): 1 µg/mL (≈ 3.02 µM)

CC(CO)c1cc2c(c(O)c1O)[C@@]1(C)CCCC(C)(C)C1=C(O)C2=O (stereo partly shown) [Compound 8, 6,11,12,16-tetrahydroxy-5,8,11,13-abietatetra-en-7-one]
C. neoformans IC50 [6]: 5.9 µg/mL | C. neoformans MIC [6]: 20 µg/mL | P. falciparum W2 IC50 ([7]; chloroquine-resistant clone W2): 4.8 µg/mL | P. aureginosa IC50 [1]: −/− (=Not Active) | P. falciparum D6 IC50 ([8]; chloroquine-sensitive clone D6): 3.0 µg/mL | E. coli IC50 [2]: −/− (=Not Active) | MRS IC50 [3]: 8.44 µg/mL | MRS MIC [3]: 20 µg/mL | A. fumigatus IC50 [9]: −/− (- =Not Active) | L. donovani IC50 [10]: 12 µg/mL | L. donovani IC90 [10]: 22 µg/mL | C. krusei IC50 [11]: 14.5 µg/mL | C. krusei MIC [11]: 20 µg/mL | C. albicans IC50 [12]: −/− (- =Not Active) | S. aureus IC50 [4]: 6.8 µg/mL | S. aureus MIC [4]: 20 µg/mL | C. glabrata IC50 [13]: 14.9 µg/mL | C. glabrata MIC ([13]; second value of IC50/MIC): 20 µg/mL | M. intracellulare IC50 [5]: −/− (=Not Active)

CC(C)c1cc2c(c(O)c1OC1OCC(O)C(O)C1O)C1(C)CCCC(C)(C)C1CC2 (stereo not drawn) [Compound 10, 11-hydroxy-8,11,13-abietatriene-12-O-β-xylopyranoside]
C. neoformans IC50 [6]: −/− (- =Not Active) | P. aureginosa IC50 [1]: −/− (=Not Active) | E. coli IC50 [2]: −/− (=Not Active) | MRS IC50 [3]: −/− (=Not Active) | A. fumigatus IC50 [9]: −/− (- =Not Active) | C. krusei IC50 [11]: −/− (- =Not Active) | C. albicans IC50 [12]: −/− (- =Not Active) | S. aureus IC50 [4]: −/− (=Not Active) | C. glabrata IC50 [13]: −/− (- =Not Active) | M. intracellulare IC50 [5]: −/− (=Not Active)

CC(C)C1=CC2=CC(=O)[C@H]3C(C)(C)CCC[C@]3(C)C2=C(O)C1=O [Compound 3, taxodione]
IC50 [6]: 0.58 µg/mL (≈ 1.84 µM) | MIC [6]: 1.25 µg/mL (≈ 3.98 µM) | C. neoformans MIC [6]: 1.25 µg/mL | IC50 [7]: 1.2 µg/mL (≈ 3.82 µM) | IC50 ([1]; Pseudomonas aeruginosa): > 20 µg/mL | IC50 [8]: 1.2 µg/mL (≈ 3.82 µM) | IC50 ([2]; Escherichia coli): > 20 µg/mL | IC50 [14]: 1.2 to 4.8 µg/mL (≈ 3.82 to 15.3 µM) | antimalarial activity against Plasmodium falciparum [14]: weak antimalarial activity | IC50 [3]: 1.47 µg/mL (≈ 4.68 µM) | MIC [3]: 2.5 µg/mL (≈ 7.95 µM) | MRS MIC [3]: 2.5 µg/mL | IC50 [9]: 8.9 µg/mL (≈ 28.3 µM) | A. fumigatus MIC ([9]; second value of IC50/MIC): − | IC50 [10]: 0.08 µg/mL (≈ 0.254 µM) | IC90 [10]: 0.21 µg/mL (≈ 0.668 µM) | C. krusei MIC [11]: − | IC50 [12]: 12.5 µg/mL (≈ 39.8 µM) | C. albicans MIC ([12]; second value of IC50/MIC): − | IC50 [4]: 1.35 µg/mL (≈ 4.29 µM) | MIC [4]: 5 µg/mL (≈ 15.9 µM) | S. aureus MIC [4]: 2.5 to 5 µg/mL | IC50 ([5]; Mycobacterium intracellulare): 11.9 µg/mL (≈ 37.8 µM) | M. intracellulare MIC [5]: −

CC1=C(C)C2=CC(=O)c3c(O)c4c(c(O)c3[C@@]2(C)CC1)O[C@@H](C)C4 [Compound 9, uncinatone]
C. neoformans IC50 [6]: −/− (- =Not Active) | P. aureginosa IC50 [1]: −/− (=Not Active) | E. coli IC50 [2]: −/− (=Not Active) | antimalarial activity against Plasmodium falciparum [14]: inactive | MRS IC50 [3]: −/− (=Not Active) | A. fumigatus IC50 [9]: −/− (- =Not Active) | L. donovani IC50 [10]: 0.2 µg/mL | L. donovani IC90 [10]: 0.9 µg/mL | C. krusei IC50 [11]: −/− (- =Not Active) | C. albicans IC50 [12]: −/− (- =Not Active) | S. aureus IC50 [4]: −/− (=Not Active) | C. glabrata IC50 [13]: −/− (- =Not Active) | M. intracellulare IC50 [5]: −/− (=Not Active)

CC(C)C1=C(O)C(=O)C2=C(CC[C@H]3C(C)(C)CCC[C@]23C)C1=O [Compound 2, royleanone]
IC50 [6]: > 20 µg/mL | IC50 [7]: > 4.76 µg/mL | IC50 ([1]; Pseudomonas aeruginosa): > 20 µg/mL | IC50 [8]: > 4.76 µg/mL | IC50 ([2]; Escherichia coli): > 20 µg/mL | IC50 [3]: > 20 µg/mL | IC50 [9]: > 20 µg/mL | IC50 [12]: > 20 µg/mL | IC50 [4]: > 20 µg/mL | IC50 ([5]; Mycobacterium intracellulare): > 20 µg/mL

CC(C)c1cc2c(cc1O)[C@@]1(C)CCCC(C)(C)[C@@H]1CC2 [Compound 6, ferruginol]
IC50 [6]: > 20 µg/mL | IC50 [7]: > 4.76 µg/mL | IC50 ([1]; Pseudomonas aeruginosa): > 20 µg/mL | IC50 [8]: > 4.76 µg/mL | IC50 ([2]; Escherichia coli): > 20 µg/mL | IC50 [3]: 0.96 µg/mL (≈ 3.35 µM) | MIC [3]: 2.5 µg/mL (≈ 8.73 µM) | MRS MIC [3]: 2.5 µg/mL | IC50 [9]: > 20 µg/mL | IC50 [10]: 4 µg/mL (≈ 14 µM) | IC90 [10]: 13 µg/mL (≈ 45.4 µM) | IC50 [12]: > 20 µg/mL | IC50 [4]: 1.33 µg/mL (≈ 4.64 µM) | MIC [4]: 2.5 µg/mL (≈ 8.73 µM) | S. aureus MIC [4]: 2.5 to 5 µg/mL | IC50 ([5]; Mycobacterium intracellulare): 14.5 µg/mL (≈ 50.6 µM) | M. intracellulare MIC [5]: −

N=C(N)c1ccc(OCCCCCOc2ccc(C(=N)N)cc2)cc1 [Pentamidine, reference compound]
IC50 [10]: 1.4 µg/mL (≈ 4.11 µM) | IC90 [10]: 6 µg/mL (≈ 17.6 µM)

C[C@@H]1CC[C@H]2[C@@H](C)C(=O)O[C@@H]3O[C@@]4(C)CC[C@@H]1[C@]32OO4 [Artemisinin, reference compound]
IC50 [7]: < 0.026 µg/mL | IC50 [8]: < 0.026 µg/mL | IC50 [14]: < 0.026 µg/mL

CCN(CC)CCCC(C)Nc1ccnc2cc(Cl)ccc12 (stereo not shown) [Chloroquine, reference compound]
IC50 [7]: 0.14 µg/mL (≈ 0.438 µM) | IC50 [8]: < 0.026 µg/mL

C[C@@H]1[C@H](O)[C@@H](C)/C=C/C=C/C=C/C=C/C=C/C=C/C=C/[C@H](O[C@@H]2O[C@H](C)[C@@H](O)[C@H](N)[C@@H]2O)C[C@@H]2O[C@](O)(C[C@@H](O)C[C@@H](O)[C@H](O)CC[C@@H](O)C[C@@H](O)CC(=O)O[C@H]1C)C[C@H](O)[C@H]2C(=O)O [Amphotericin B, reference compound]
MIC [6]: 1.25 µg/mL (≈ 1.35 µM) | IC50 [9]: 1.29 µg/mL (≈ 1.4 µM) | IC50 [10]: 0.13 µg/mL (≈ 0.141 µM) | IC90 [10]: 0.3 µg/mL (≈ 0.325 µM) | IC50 [12]: 0.43 µg/mL (≈ 0.465 µM)
